Our source for the IC50, MIC and CC50 values is ChEMBL document CHEMBL1132294, “Derivatives of the new ring system indolo[1,2-c]benzo[1,2,3]triazine with potent antitumor and antimicrobial activity” (J Med Chem, 1999).

In assay [1] the test system is KB. Briefly: Antiproliferative activity against drug-resistant tumor cell line KB7D. Format: functional, cell-based. The following applies: Homo sapiens. In outline:
(§1)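 Solid-tumour and KB lines: exponentially growing cells seeded at 5×10⁴ cells/mL, allowed to adhere 16 h, then serial drug dilutions added. Viability by MTT after 4 days. Growth expressed as % of untreated controls, 50% inhibitory concentration by linear regression. Untreated cells undergo at least three rounds of multiplication.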

Assay [2] deals with KB. Briefly: Antiproliferative activity against drug-resistant tumor cell line KBwt. In kind it is functional, cell-based. The following applies: Homo sapiens. The essentials:
as §1

Assay [3] concerns KB. Briefly: Antiproliferative activity against drug-resistant tumor cell line KBCamp. Format: functional, cell-based. To be noted: Homo sapiens. The essentials:
as §1

Assay [4] concerns KB. Briefly: Antiproliferative activity against drug-resistant tumor cell line KBV20C. In kind it is functional, cell-based. The following applies: Homo sapiens. The essentials: as §1
In assay [5] the test system is KB. Briefly: Antiproliferative activity against drug-resistant tumor cell line KBMDR. In kind it is functional, cell-based. The following applies: Homo sapiens. The essentials:
as §1

The test system of another assay is Candida parapsilosis. Briefly: Antimycotic activity against Candida parapsilosis was evaluated as compound concentration at which no macroscopic signs of fungal growth were detected. Format: functional. To be noted: Lodderomyces parapsilosis. In outline: (§2)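 Yeast inocula from 30 h Sabouraud dextrose broth cultures at 37 °C, diluted to 5×10³ cells/mL. Dermatophyte inocula from 5-day cultures, homogenized and diluted to 0.05 OD₅₉₀/mL. Inocula added to medium with serial dilutions, incubated at 37 °C, read visually at 2 days (yeast) or 3 days (dermatophytes). Mean of at least three experiments.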

A further assay deals with Candida albicans. Briefly: Antimycotic activity against Candida albicans was evaluated as minimum inhibitory concentration of compound at which no macroscopic signs of fungal growth were detected. In kind it is functional. The essentials:
as §2

The test system of another assay is Cryptococcus neoformans. Briefly: Antimycotic activity against Cryptococcus neoformans was evaluated. MIC was defined as compound concentration at which no macroscopic signs of fungal growth were detected. In kind it is functional. The essentials: as §2
The test system of another assay is Candida tropicalis. Briefly: Antimycotic activity against Candida paratropicalis was evaluated. MIC was defined as compound concentration at which no macroscopic signs of fungal growth were detected. In kind it is functional. In outline:
as §2

For a further assay, the system named is Trichophyton benhamiae. Briefly: Antimycotic activity against Trichophyton mentagrophytes was evaluated. MIC was defined as compound concentration at which no macroscopic signs of fungal growth were detected. Format: functional, Arthroderma benhamiae. In outline:
as §2

The next assay relates to MOLT-4. Briefly: Antitumor activity was evaluated against leukemia cell line MOLT-4(human acute T lymphoblastic leukemia). In kind it is functional, cell-based. The essentials: (§3)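 Exponentially growing leukemia/lymphoma cells resuspended at 1×10⁵ cells/mL in RPMI with serial drug dilutions. Viability by MTT after 4 days at 37 °C. Concentration giving 50% growth inhibition versus untreated controls found by linear regression. Mean of at least three experiments.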

A further assay has as its system Mycobacterium. Briefly: Antibacterial activity was evaluated against MAC (Mycobacterium Avium Complex ). Format: functional. In outline:
(§4)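 Mycobacterial suspension (turbidity of 1 McFarland standard, 10⁸ CFU/mL) added to Middlebrook 7H9 with 0.5% glycerol, 10% OADC and serial compound dilutions. Incubated at 37 °C, 1 day for M. smegmatis and M. fortuitum, 9 days for MAC. Viable mycobacteria counted by MTT. MIC given as mean of at least three separate experiments.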

The subject of another assay is CHO-K1. Briefly: Antitumor activity was evaluated against Chinese hamster ovary carcinoma cell line CHO-K1. In kind it is functional, cell-based. To be noted: Cricetulus griseus. In outline:
as §1

Assay [6] has as its system Mycobacterium tuberculosis. Briefly: Antibacterial activity was evaluated against Mycobacterium tuberculosis (clinical isolate 1104). Format: functional. The essentials:
(§5)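 Broth microdilution in Middlebrook 7H9 with 0.5% glycerol and 10% OADC, containing serial concentrations of compound (diluted in medium from a DMSO solution). Plates were incubated 9 days at 37 °C, and viable bacteria were read by MTT. MIC is the mean of at least three separate experiments.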

The next assay has as its system L1210. Briefly: Antitumor activity was evaluated against leukemia cell line L1210 (mouse leukemia). Format: functional, cell-based. The essentials:
as §3

The subject of another assay is WIL2-NS. Briefly: Antitumor activity was evaluated against lymphoma cell line Wil2-NS (human splenic B lymphoblastoid cells). Format: functional, cell-based. In outline:
as §3

Another assay deals with ACHN. Briefly: Antitumor activity was evaluated against human renal adenocarcinoma cell line ACHN. In kind it is functional, cell-based. In outline:
as §1

The next assay has as its system Streptococcus. Briefly: Antibacterial activity was evaluated against streptococcus. In kind it is functional. In outline:
(§6)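 Recent clinical isolates grown in nutrient broth, pH 7.2, inoculum 10³ bacterial cells/tube, with serial compound dilutions. […] Mean of at least three separate experiments.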

In another assay the test system is CCRF-SB. Briefly: Antitumor activity was evaluated against leukemia cell line CCRF-SB(human acute B lymphoblastic leukemia). Format: functional, cell-based. The essentials:
as §3

Another assay concerns Salmonella. Briefly: Antibacterial activity was evaluated against salmonella. Format: functional. In outline: as §6
A further assay relates to MT4. Briefly: Antitumor activity was evaluated against leukemia cell line MT-4(human CD4+ T cells expressing the TAT gene of HTLV-1). In kind it is functional, cell-based. In outline:
as §3

A further assay has as its system Shigella. Briefly: Antibacterial activity was evaluated against shigella. Format: functional. In outline: as §6
A further assay deals with IMR-32. Briefly: Antitumor activity was evaluated against human neuroblastoma cell line IMR-32. Format: functional, cell-based. In outline:
as §1

A further assay deals with CCRF-CEM. Briefly: Antitumor activity was evaluated against leukemia cell line CCRF-CEM(human acute T lymphoblastic leukemia). In kind it is functional, cell-based. In outline:
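Exponentially growing leukemia/lymphoma cells resuspended at 1×10⁵ cells/mL in RPMI with serial drug dilutions. Viability by MTT after 4 days at 37 °C. Mean of at least three experiments.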

A further assay deals with Aspergillus fumigatus. Briefly: Antimycotic activity against Aspergillus fumigatus was evaluated as compound minimum inhibitory concentration at which no macroscopic signs of fungal growth were detected. In kind it is functional.
For another assay, the system named is 5637. Briefly: Antitumor activity was evaluated against human bladder carcinoma cell line 5637. In kind it is functional, cell-based. In outline: as §1
For assay [7], the system named is Mycobacterium tuberculosis. Briefly: Antibacterial activity was evaluated against Mycobacterium tuberculosis (ATCC). In kind it is functional. The essentials:
as §5

In assay [8] the test system is Mycolicibacterium smegmatis. Briefly: Antibacterial activity was evaluated against Mycobacterium smegmatis. In kind it is functional. In outline:
as §4

Assay [9] concerns Mycolicibacterium fortuitum. Briefly: Antibacterial activity was evaluated against Mycobacterium fortuitum. Format: functional. The essentials:
as §4

In another assay the test system is Staphylococcus. Briefly: Antibacterial activity was evaluated against staphylococcus. Format: functional. In outline:
as §6

Another assay relates to HT-29. Briefly: Antitumor activity was evaluated against human colon adenocarcinoma cell line HT-29. In kind it is functional, cell-based. In outline:
as §1

For a further assay, the system named is HeLa. Briefly: Antitumor activity was evaluated against human cervix carcinoma cell line HeLa. In kind it is functional, cell-based. The essentials: as §1
The species entered for assay [10] is Homo sapiens. Briefly: In vitro Antiproliferative activity against peripheral blood lymphocytes (PBL) after stimulating PBL with PHA and then resuspending in IL-2-containing medium in the presence of compound. In kind it is functional. In outline: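 PBL from HIV-negative donors, isolated on Ficoll-Hypaque and rested overnight. Stimulated with PHA 2.5 μg/mL for 24 h, diluted to 1×10⁵ cells/mL in medium with PHA, IL-2 50 U/mL and compound. Viable cells counted after 6 days. Mean ±SD of three experiments.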

The species entered for assay [11] is Homo sapiens. Briefly: In vitro Antiproliferative activity against peripheral blood lymphocytes (PBL) by treating PBL with compound for 3 days, then stimulating with PHA and then resuspending in compound free medium. Format: functional. The following applies: 72 h. The essentials: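 Resting donor PBL held at 1×10⁶ cells/mL and treated with compound for up to 3 days, then washed. Stimulated with PHA for 24 h, diluted to 1×10⁵ cells/mL in drug-free medium with PHA and IL-2. Viability read after 6 days at 37 °C. Mean ±SD of three experiments.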

Another assay deals with Lymphoblastoid cell. Briefly: Cytotoxicity was evaluated against lymphoblastoid cell line. In kind it is functional. To be noted: Homo sapiens.

SMILES strings stand for the structures. Converted amounts (≈) assume the structure as drawn. Some results are limits rather than exact numbers.

As a reminder, the IC50 is the midpoint of a concentration-inhibition curve. Low values mean greater potency in that assay, high ones weaker potency in that assay. `CC[C@@]1(O)C(=O)OCc2c1cc1n(c2=O)Cc2cc3ccccc3nc2-1` [CAMPTOTHECIN]: the IC50 with KB [1] was 35 nM; in the assay on KB [2] it was 40 nM; in the assay on KB [3] it was 1040 nM; in the assay on KB [4], 30 nM; in the assay on KB [5], 70 nM.

As usually defined, the MIC is the smallest concentration in the dilution series that meets the test's criterion for growth inhibition. A low value points to greater potency. Take `Clc1ccc(COC(Cn2ccnc2)c2ccc(Cl)cc2Cl)c(Cl)c1` (stereo unspecified) [MICONAZOLE]: the minimum inhibitory concentration (MIC) against Candida parapsilosis was 7.5 µM (≈ 3.12 µg/mL); in the assay on Candida albicans, 7.5 µM (≈ 3.12 µg/mL); in the assay on Cryptococcus neoformans, 0.9 µM (≈ 0.375 µg/mL); against Candida tropicalis, 0.9 µM (≈ 0.375 µg/mL); in the assay on Trichophyton benhamiae it was 0.9 µM (≈ 0.375 µg/mL).

Regarding `O=Nc1c2ccccc2n2nnc3ccc(Cl)cc3c12`, the IC50 was determined as 2000 nM in the assay on MOLT-4; 31000 nM with CHO-K1; 7400 nM in the assay on L1210; 2700 nM in the assay with WIL2-NS; 11000 nM with ACHN; 7000 nM in the assay with CCRF-SB. The IC50 in the assay with MT4 was found to be 1700 nM; in the assay with IMR-32, 2300 nM; in the assay with CCRF-CEM, 5000 nM; in the assay on 5637, 2100 nM; in the assay on HT-29 it was 24000 nM; in the assay with HeLa, 5400 nM. Also, the MIC in the assay on Mycobacterium amounted to 2.5 µM (≈ 0.707 µg/mL); against Candida parapsilosis, 19 µM (≈ 5.37 µg/mL); in the assay on Candida albicans, 150 µM (≈ 42.4 µg/mL); in assay [6] it was 1.6 µM (≈ 0.452 µg/mL); in the assay on Cryptococcus neoformans, 0.8 µM (≈ 0.226 µg/mL); in the assay with Streptococcus, 0.1 µM (≈ 0.0283 µg/mL). In addition, the MIC in the assay with Candida tropicalis was 150 µM (≈ 42.4 µg/mL); against Salmonella, over 200 µM; against Shigella it was over 200 µM; against Aspergillus fumigatus, 9.4 µM (≈ 2.66 µg/mL); in assay [7], 1.8 µM (≈ 0.509 µg/mL); in [8], 4.2 µM (≈ 1.19 µg/mL). Further, the minimal inhibitory concentration (MIC) in assay [9] is over 5 µM; against Trichophyton benhamiae, 9.4 µM (≈ 2.66 µg/mL); against Staphylococcus, 0.05 µM (≈ 0.0141 µg/mL).

`COc1cccc2c1C(=O)c1c(O)c3c(c(O)c1C2=O)C[C@@](O)(C(=O)CO)C[C@@H]3O[C@H]1C[C@H](N)[C@H](O)[C@H](C)O1` [DOXORUBICIN]: the values for the CC50 in the assay filed under Homo sapiens [10], in the assay listed under Homo sapiens [11] and with Lymphoblastoid cell were 40 nM, 90 nM and 60 nM, respectively. Also, the IC50 in the assay on MOLT-4 worked out at 30 nM; in the assay on CHO-K1, 400 nM; with L1210, 230 nM; in the assay on WIL2-NS, 20 nM; with ACHN, 400 nM; with CCRF-SB, 10 nM. Moreover, the IC50 came out at 20 nM in the assay on MT4, 10 nM in the assay with IMR-32, 20 nM in the assay with 5637 and 50 nM in the assay on HT-29. Also, the MIC against Candida parapsilosis, against Candida albicans, with Cryptococcus neoformans, with Candida tropicalis, with Aspergillus fumigatus and against Trichophyton benhamiae was over 2.5 µM in each case.

`CC[C@]1(O)C[C@H]2CN(CCc3c([nH]c4ccccc34)[C@@](C(=O)OC)(c3cc4c(cc3OC)N(C=O)[C@H]3[C@@](O)(C(=O)OC)[C@H](OC(C)=O)[C@]5(CC)C=CCN6CC[C@]43[C@@H]65)C2)C1` [VINCRISTINE]: the IC50 worked out at 35 nM in the assay with KB [1]; 1 nM in the assay on KB [2]; 5 nM in the assay with KB [3]; 50 nM in the assay on KB [4]; 350 nM with KB [5].
